According to ChEMBL document CHEMBL3259763, “Synthesis and antifilarial activity of chalcone-thiazole derivatives against a human lymphatic filarial parasite, Brugia malayi” (Eur J Med Chem, 2014):
Activity calls are given as the source filed them. The rule behind the calls is not given here.

system: Brugia malayi; assay: Antifilarial activity against Brugia malayi adult worm assessed as inhibition of parasite motility after 48 hrs by microscopic analysis; format: functional, organism-based; settings: not given
Procedure, shortened: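 Freshly isolated adult female B. malayi were washed in HBSS (pH 7.2) and incubated one worm/ml/well, in triplicate, in HBSS with penicillin/streptomycin. Two-fold dilutions from 0.38-40 µM were given in DMSO (final <0.1%), with DMSO controls. After 48 h, motility was scored 0-4 under a microscope. IC50 was found by linear interpolation of percent inhibition versus DMSO.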

Which LC100 does the source give for `Cc1ccc(C(=O)/C=C/c2cc(C)c(O)c(/C=N/c3nccs3)c2)cc1` here?
Its LC100 is over 40 µM.

Which LC100 does the source give for `Cc1ccc(C(=O)/C=C/c2cc(/C=N/c3nccs3)c(O)c(C(C)C)c2)cc1` here?
The LC100 was over 40 µM.

With `Cc1cc(/C=C/C(=O)c2cccs2)cc(/C=N/c2nccs2)c1O` as the compound, how does the LC100 read?
The LC100 was over 40 µM.

Which LC100 does the source give for `Cc1ccc(C(=O)/C=C/c2cc(/C=N/c3nccs3)c(O)c(C(C)(C)C)c2)cc1` here?
The LC100 was over 40 µM.

Which LC100 does the source give for `CC(C)(C)c1cc(/C=C/C(=O)c2cccs2)cc(/C=N/c2nccs2)c1O` here?
Its LC100 is 2.5 µM.

With `Cc1cc(/C=C/C(=O)c2ccco2)cc(/C=N/c2nccs2)c1O` as the compound, how does the LC100 read?
The LC100 was over 40 µM.

Which IC50 does the source give for IVERMECTIN [listing 1 of 2 here] here?
Its IC50 is 3050 nM.

For IVERMECTIN [listing 2 of 2 here], which LC100 is on record?
The LC100 was 5 µM.

same assay, conditions: Brugia malayi, 48 h

Which IC50 does the source give for `CC(C)(C)c1cc(/C=C/C(=O)c2cccs2)cc(/C=N/c2nccs2)c1O` here?
The IC50 was 900 nM.

system: Brugia malayi; assay: Antifilarial activity against Brugia malayi adult worm assessed as inhibition of parasite viability after 48 hrs by MTT assay; format: functional; settings: not given
Procedure, shortened: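 Adult female B. malayi washed in HBSS pH 7.2, one worm/mL/well in triplicate, exposed 48 h at 37 °C in 5% CO2 to two-fold dilutions (0.38-40 µM; DEC 15.63-1000 µM) in HBSS with penicillin/streptomycin, DMSO <0.1% final; after motility scoring the same worms taken for MTT reduction; % inhibition vs DMSO control, IC50 by linear interpolation.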

With `Cc1ccc(C(=O)/C=C/c2cc(C)c(O)c(/C=N/c3nccs3)c2)cc1` as the compound, how does the inhibition read?
The inhibition was “inactive”.

For `Cc1ccc(C(=O)/C=C/c2cc(/C=N/c3nccs3)c(O)c(C(C)(C)C)c2)cc1`, which inhibition is on record?
The inhibition was “inactive”.

With `CC(C)(C)c1cc(/C=C/C(=O)c2cccs2)cc(/C=N/c2nccs2)c1O` as the compound, how does the inhibition (INH) read?
The inhibition (INH) was 49%.

With `Cc1cc(/C=C/C(=O)c2ccco2)cc(/C=N/c2nccs2)c1O` as the compound, how does the “inhibition (INH)” value read?
The value was 62%.

same assay, conditions: dose or concentration not given here

Which inhibition does the source give for IVERMECTIN [listing 2 of 2 here] here?
The inhibition was 5.8%.

system: not listed separately; assay: Cytotoxicity against African green monkey Vero C1008 cells assessed as cell death by three-fold serial dilution method; format: cell-based; settings: chlorocebus sabaeus, Vero C1008 cells
Procedure, shortened: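 Vero C1008 cells exposed to three-fold serial dilutions of test agents, starting above 20 x LC100; CC50 obtained by linear interpolation between the concentrations bracketing 50% inhibition.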

Which CC50 does the source give for `CC(C)(C)c1cc(/C=C/C(=O)c2cccs2)cc(/C=N/c2nccs2)c1O` here?
The CC50 was 40000 nM.

same assay, conditions: chlorocebus sabaeus, vero

With IVERMECTIN [listing 1 of 2 here] as the compound, how does the CC50 read?
Its CC50 is 230000 nM.

system: not listed separately; assay: (§1) Selectivity index, ratio of CC50 for African green monkey Vero C1008 cells to IC50 for Brugia malayi adult worm; format: functional; settings: not given
Procedure, shortened: (§2)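 SI computed as CC50 (Vero C1008) divided by IC50 against adult worms or mf; IC50 values from 48 h exposure of parasites to two-fold dilutions at 37 °C, with % inhibition vs DMSO-treated worms and linear interpolation.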

For `CC(C)(C)c1cc(/C=C/C(=O)c2cccs2)cc(/C=N/c2nccs2)c1O`, which “Ratio CC50/IC50” value is on record?
Its value is 44.

system: Vero C1008; assay: as §1; format: functional; settings: not given; procedure, shortened: as §2

With IVERMECTIN [listing 2 of 2 here] as the compound, how does the Ratio CC50/IC50 read?
The Ratio CC50/IC50 was 75.4.

system: Brugia malayi; assay: Antifilarial activity against Brugia malayi microflilariae worm assessed as inhibition of parasite motility after 48 hrs by microscopic analysis; format: functional, organism-based; settings: not given
Procedure, shortened: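 B. malayi microfilariae were washed in HBSS (pH 7.2) and plated at 40-50 mf/100 µL/well, in triplicate, in HBSS with penicillin/streptomycin. Two-fold dilutions from 0.38-40 µM were given in DMSO (final <0.1%), with DMSO controls, for 48 h at 37 °C, 5% CO2. Motility was scored microscopically, and IC50 was found by linear interpolation over control.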

For `Cc1ccc(C(=O)/C=C/c2cc(C)c(O)c(/C=N/c3nccs3)c2)cc1`, which LC100 is on record?
The LC100 was over 40 µM.

For `Cc1ccc(C(=O)/C=C/c2cc(/C=N/c3nccs3)c(O)c(C(C)C)c2)cc1`, which LC100 is on record?
The LC100 was over 40 µM.

Which LC100 does the source give for `Cc1cc(/C=C/C(=O)c2cccs2)cc(/C=N/c2nccs2)c1O` here?
Its LC100 is over 40 µM.

With `Cc1ccc(C(=O)/C=C/c2cc(/C=N/c3nccs3)c(O)c(C(C)(C)C)c2)cc1` as the compound, how does the LC100 read?
The LC100 was 40 µM.

With `CC(C)(C)c1cc(/C=C/C(=O)c2cccs2)cc(/C=N/c2nccs2)c1O` as the compound, how does the LC100 read?
Its LC100 is 5 µM.

Which LC100 does the source give for `Cc1cc(/C=C/C(=O)c2ccco2)cc(/C=N/c2nccs2)c1O` here?
The LC100 was over 40 µM.

Which IC50 does the source give for IVERMECTIN [listing 1 of 2 here] here?
Its IC50 is 1570 nM.

For IVERMECTIN [listing 2 of 2 here], which LC100 is on record?
The LC100 was 2.5 µM.

same assay, conditions: Brugia malayi, 48 h

With `CC(C)(C)c1cc(/C=C/C(=O)c2cccs2)cc(/C=N/c2nccs2)c1O` as the compound, how does the IC50 read?
Its IC50 is 1800 nM.

system: not listed separately; assay: (§3) Selectivity index, ratio of CC50 for African green monkey Vero C1008 cells to IC50 for Brugia malayi microflilariae worm; format: functional; settings: not given; procedure, shortened: as §2

Which “Ratio CC50/IC50” value does the source give for `CC(C)(C)c1cc(/C=C/C(=O)c2cccs2)cc(/C=N/c2nccs2)c1O` here?
Its value is 22.

system: Vero C1008; assay: as §3; format: functional; settings: not given; procedure, shortened: as §2

With IVERMECTIN [listing 2 of 2 here] as the compound, how does the Ratio CC50/IC50 read?
The Ratio CC50/IC50 was 146.

system: Brugia malayi; assay: Antifilarial activity against Brugia malayi adult worm infected in jird assessed as embryostatic effect at 100 mg/kg, sc administered for 5 days starting from day 7/8 post-worm transplantation (reference value: 9.80 +/- 5.63%); format: functional; settings: route subcutaneous

For `CC(C)(C)c1cc(/C=C/C(=O)c2cccs2)cc(/C=N/c2nccs2)c1O`, which Activity is on record?
Its Activity is 100%.

system: Brugia malayi; assay: Antifilarial activity against Brugia malayi adult worm infected in jird assessed as embryostatic effect at 1 mg/kg, sc administered for 5 days starting from day 7/8 post-worm transplantation (reference value: 9.80 +/- 5.63%); format: functional, organism-based; design: dose 1 mg/kg; settings: not given

For IVERMECTIN [listing 2 of 2 here], which Activity is on record?
The Activity was 43.2%.

system: Brugia malayi; assay: Antifilarial activity against Brugia malayi adult worm infected in jird assessed as microfilaricidal activity at 1 mg/kg, sc administered for 5 days starting from day 7/8 post-worm transplantation measured on day 7 post-initiation of drug treatment; format: functional, organism-based; design: dose 1 mg/kg; settings: not given
Procedure, shortened: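 Mf in peritoneal cavity of transplanted jirds were examined on day 7/8 p.i.t. after 5 days of s.c. dosing started on day 7/8; change was expressed as % of the pretreatment mf count.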

For IVERMECTIN [listing 2 of 2 here], which Activity is on record?
Its Activity is “inactive”.

system: Meriones unguiculatus; assay: Toxicity in jird infected with Brugia malayi adult worm assessed as normal behaviour at 100 mg/kg, sc administered for 5 days starting from day 7/8 post-worm transplantation measured on day 60 post-initiation of drug treatment; format: organism-based; design: dose 100 mg/kg, route subcutaneous; settings: gerbil, in vivo, 120 h

Which Activity does the source give for `CC(C)(C)c1cc(/C=C/C(=O)c2cccs2)cc(/C=N/c2nccs2)c1O` here?
The Activity was “Non-toxic”.

system: Brugia malayi; assay: Antifilarial activity against third stage infective larvae (L3) form of Brugia malayi infected in Mastomys coucha assessed as reduction in adult worm recovery at 100 mg/kg, sc administered for 5 days measured on day 91 post-initiation of drug treatment; format: functional; settings: route subcutaneous
Procedure, shortened: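 M. coucha carrying 5-7 month old L3-induced sub-periodic B. malayi infections received 5 days of s.c. dosing (vehicle 0.1% Tween-80; DEC in water). Killed day 91 p.i.t.; adults were recovered from teased heart, lung and testes, and % reduction in recovery was calculated vs vehicle controls.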

With `CC(C)(C)c1cc(/C=C/C(=O)c2cccs2)cc(/C=N/c2nccs2)c1O` as the compound, how does the inhibition in vivo at 100 mg/kg read?
The inhibition in vivo at 100 mg/kg was 48.6%.

system: Brugia malayi; assay: Antifilarial activity against third stage infective larvae (L3) form of Brugia malayi infected in Mastomys coucha assessed as female sterilizing efficacy at 100 mg/kg, sc administered for 5 days measured on day 91 post-initiation of drug treatment (reference value: 23%); format: functional; settings: route subcutaneous

Which Activity does the source give for `CC(C)(C)c1cc(/C=C/C(=O)c2cccs2)cc(/C=N/c2nccs2)c1O` here?
The Activity was 44%.

system: Mastomys coucha; assay: Toxicity in Mastomys coucha infected with third stage infective larvae (L3) form of Brugia malayi assessed as normal behaviour at 100 mg/kg, sc administered for 5 days measured on day 91 post-initiation of drug treatment; format: organism-based; design: dose 100 mg/kg, route subcutaneous; settings: in vivo, 120 h

Which Activity does the source give for `CC(C)(C)c1cc(/C=C/C(=O)c2cccs2)cc(/C=N/c2nccs2)c1O` here?
Its Activity is “Non-toxic”.

system: Brugia malayi; assay: Antifilarial activity against Brugia malayi adult worm infected in jird assessed as reduction in adult worm recovery at 1 mg/kg, sc administered for 5 days starting from day 7/8 post-worm transplantation measured on day 60 post-initiation of drug treatment; format: functional, organism-based; design: dose 1 mg/kg; settings: not given
Procedure, shortened: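 Jirds carrying intraperitoneally transplanted B. malayi (sub-periodic) adults were dosed s.c. for 5 days starting day 7/8 after transplantation; test agents were suspended fresh daily in 0.1% Tween-80, DEC in water, ivermectin in 0.1% Tween-80. Killed day 60 p.i.t.; worms recovered from peritoneal washings were counted, and % reduction was calculated vs vehicle controls (4-8 animals).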

For IVERMECTIN [listing 2 of 2 here], which inhibition is on record?
Its inhibition is 21.1%.
